Data: ChEMBL document CHEMBL1122292, “Aza analogues of lucanthone: synthesis and antitumor and bactericidal properties” (J Med Chem, 1983)

Experiments:
Assay type in all cases: functional, organism-based
Candida albicans [1] = assay: In vitro antibiotic activity against Candida albicans at 3.6E-8 mol dose; - symbol indicates negative result.
In short: (§1)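 Compounds were dissolved in ethyl alcohol at 3–5 × 10⁻⁶ mol/mL. Aliquots of 5, 10 or 20 μL were applied to 6-mm filter disks and dried under a light nitrogen stream. The disks were laid on an agar overlay inoculated with the test organism and incubated at 37 °C for 24 h. Inhibition-zone diameters were then measured.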

Bacillus subtilis = assay: In vitro antibiotic activity against Bacillus subtilis ATCC 6633 at 1.8E-8 mol dose; - symbol indicates negative result.; in short: as §1
Staphylococcus aureus [2] = assay: In vitro antibiotic activity against Staphylococcus aureus ATCC 6358P at 1.8E-8 mol dose; +/- symbol indicates slightly positive result.; in short: as §1
Staphylococcus aureus [3] = assay: In vitro antibiotic activity against Staphylococcus aureus ATCC 6358P at 7.2E-8 mol dose; +/- symbol indicates slightly positive result.; in short: as §1
Candida albicans [4] = assay: In vitro antibiotic activity against Candida albicans at 1.8E-8 mol dose; - symbol indicates negative result.; in short: as §1
Escherichia coli = assay: In vitro antibiotic activity against Escherichia coli ATCC 10536 at 7.2E-8 mol dose; ++ symbol indicates slight constraint, transient positive result.; in short: as §1
Candida albicans [5] = assay: In vitro antibiotic activity against Candida albicans at 7.2E-8 mol dose; - symbol indicates negative result.; in short: as §1
Staphylococcus aureus [6] = assay: In vitro antibiotic activity against Staphylococcus aureus ATCC 6358P at 3.6E-8 mol dose; +/- symbol indicates slightly positive result.; in short: as §1

SMILES: CCN(CC)CCCNc1nc(C)cc2nc3ccccc3c(O)c12
- Antibiotic activity (Candida albicans [1]): Negative result
- Antibiotic activity (Bacillus subtilis): Negative result
- Antibiotic activity (Staphylococcus aureus [2]): +/-
- Antibiotic activity (Staphylococcus aureus [3]): +/-
- Antibiotic activity (Candida albicans [4]): Negative result
- Antibiotic activity (Escherichia coli): slight constraint, transient positive result
- Antibiotic activity (Candida albicans [5]): Negative result
- Antibiotic activity (Staphylococcus aureus [6]): +/-
